From ChEMBL document CHEMBL4715779, “In vivo effective dibenzo[b,d]furan-1-yl-thiazoles as novel PDE-4 inhibitors” (Bioorg Med Chem, 2016)

Tests used:
Mus musculus [1] = test: Antiinflammatory activity in Swiss albino mouse model of LPS-induced sepsis assessed as reduction in TNFalpha production at 3 mg/kg, po administered 30 mins before LPS stimulation and measured after 90 min by ELISA relative to control; assay type: functional; conditions: 2 h, time 120 min
How it was run: (§1)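 Female Swiss albino mice fasted 20 h with water, dosed orally in 0.5% Tween 80/0.25% CMC sodium; vehicle-only controls. 500 µg E. coli LPS (B4) in PBS i.p. 30 min later; retro-orbital bleed 90 min post-LPS, blood held overnight at 4 °C, serum TNF-α by mouse ELISA; % inhibition.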

[2] = Half life in Wistar rat at 5 mg/kg, iv; assay type: ADME, organism-based; conditions: in vivo
Mus musculus [3] = test: Antiinflammatory activity in Swiss albino mouse model of LPS-induced sepsis assessed as reduction in TNFalpha production at 0.3 mg/kg, po administered 30 mins before LPS stimulation and measured after 90 min by ELISA relative to control; assay type: functional; conditions: 2 h, time 120 min; how it was run: as §1
Rattus norvegicus [4] = test: Antiinflammatory activity in Wistar rat model of LPS-induced uveitis assessed as reduction in infiltrating cells in aqueous humor at 3 mg/kg, po administered 24 hrs after LPS stimulation and measured after 1 hr by hemocytometry relative to control; assay type: functional
[5] = target: T1, 3',5'-cyclic-AMP phosphodiesterase 4B (Homo sapiens, UniProt Q07343); test: Inhibition of human PDE4B using [3H]cAMP as substrate at 100 nM incubated for 5 mins followed by substrate addition and measured after 10 mins by scintillation proximity assay relative to control; conditions: time 15.0 min
T1 sequence (Q07343 whole entry): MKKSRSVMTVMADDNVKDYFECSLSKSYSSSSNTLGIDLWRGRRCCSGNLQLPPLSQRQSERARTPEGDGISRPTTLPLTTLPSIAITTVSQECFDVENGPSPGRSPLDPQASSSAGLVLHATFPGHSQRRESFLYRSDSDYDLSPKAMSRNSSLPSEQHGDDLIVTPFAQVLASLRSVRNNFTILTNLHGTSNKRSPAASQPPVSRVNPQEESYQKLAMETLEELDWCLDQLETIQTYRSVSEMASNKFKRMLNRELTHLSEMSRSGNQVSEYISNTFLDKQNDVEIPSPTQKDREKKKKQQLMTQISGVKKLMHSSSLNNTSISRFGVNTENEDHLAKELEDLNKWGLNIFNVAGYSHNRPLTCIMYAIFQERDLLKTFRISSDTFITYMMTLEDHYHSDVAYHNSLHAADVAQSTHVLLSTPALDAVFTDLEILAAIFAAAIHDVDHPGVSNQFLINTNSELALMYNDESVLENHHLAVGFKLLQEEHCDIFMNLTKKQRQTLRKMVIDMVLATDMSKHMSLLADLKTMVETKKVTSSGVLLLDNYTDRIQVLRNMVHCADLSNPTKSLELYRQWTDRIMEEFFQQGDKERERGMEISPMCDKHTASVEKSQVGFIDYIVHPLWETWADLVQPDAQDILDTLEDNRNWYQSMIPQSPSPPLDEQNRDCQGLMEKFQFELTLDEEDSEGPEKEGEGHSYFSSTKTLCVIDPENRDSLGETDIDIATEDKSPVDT
How it was run: (§2)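 Purified human PDE-4B2 in 50 mM Tris pH 7.4, 8.3 mM Mg2+, 1% DMSO final, enzyme converting 10–20% of substrate; 5 min pre-incubation at 37 °C, then 0.5 µM cAMP with ~50,000 cpm [3H]-cAMP for 10 min; stopped with yttrium silicate SPA beads containing 18 mM ZnSO4, read after >30 min settling. Background = no enzyme; IC50 from 8–10-point 4-parameter fit.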

[6] = Volume of distribution in Wistar rat at 5 mg/kg, iv; assay type: ADME, organism-based; conditions: in vivo
Mus musculus [7] = test: Antiinflammatory activity in Swiss albino mouse model of LPS-induced sepsis assessed as reduction in TNFalpha production at 1 mg/kg, po administered 30 mins before LPS stimulation and measured after 90 min by ELISA relative to control; assay type: functional; conditions: 2 h, time 120 min; how it was run: as §1
Rattus norvegicus [8] = test: Antiinflammatory activity in Sprague-Dawley rat model of LPS-induced COPD and asthma assessed as reduction in total cell count in BALF at 30 mg/kg, po administered 30 mins before LPS stimulation and measured after 6 hrs relative to control; assay type: functional; conditions: time 6.5 hrs
Rattus norvegicus [9] = test: Antiinflammatory activity in Sprague-Dawley rat model of LPS-induced COPD and asthma assessed as reduction in neutrophil influx in BALF at 10 mg/kg, po administered 30 mins before LPS stimulation and measured after 6 hrs relative to control; assay type: functional; conditions: time 6.5 hrs
[10] = Half life in Wistar rat at 10 mg/kg, po; assay type: ADME, organism-based; conditions: in vivo
[11] = Tmax in Wistar rat at 10 mg/kg, po; assay type: ADME, organism-based; conditions: in vivo
Rattus norvegicus [12] = test: Antiinflammatory activity in Wistar rat model of LPS-induced uveitis assessed as reduction in infiltrating cells in aqueous humor at 0.5 mg/kg, po administered 24 hrs after LPS stimulation and measured after 1 hr by hemocytometry relative to control; assay type: functional
[13] = Initial concentration in Wistar rat at 5 mg/kg, iv; assay type: ADME, organism-based; conditions: in vivo
PBMC [14] = test: Inhibition of PDE-4 in human PBMC assessed as LPS-induced TNFalpha production at 1000 nM incubated for 15 mins followed by LPS stimulation and measured after 18 hrs by ELISA relative to control; conditions: time 1095.0 min
How it was run: (§3)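 PBMC isolated from healthy volunteers' blood in cell preparation tubes, suspended in RPMI; 0.5 million cells/well pre-incubated with compound 15 min at 37 °C, then stimulated with E. coli LPS (B4) 1 µg/mL for 18 h at 37 °C, 5% CO2; medium TNF-α measured by ELISA.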

[15] = AUClast in Wistar rat at 10 mg/kg, po; assay type: ADME, organism-based; parameters: dose 10 mg/kg; conditions: in vivo
Rattus norvegicus [16] = test: Antiinflammatory activity in Sprague-Dawley rat model of LPS-induced COPD and asthma assessed as reduction in total cell count in BALF at 0.3 mg/kg, po administered 30 mins before LPS stimulation and measured after 6 hrs relative to control; assay type: functional; conditions: time 6.5 hrs
Rattus norvegicus [17] = test: Antiinflammatory activity in Sprague-Dawley rat model of LPS-induced COPD and asthma assessed as reduction in total cell count in BALF at 1 mg/kg, po administered 30 mins before LPS stimulation and measured after 6 hrs relative to control; assay type: functional; conditions: time 6.5 hrs
PBMC [18] = test: Inhibition of PDE-4 in human PBMC assessed as LPS-induced TNFalpha production at 100 nM incubated for 15 mins followed by LPS stimulation and measured after 18 hrs by ELISA relative to control; conditions: time 1095.0 min; how it was run: as §3
[19] = Genotoxicity in Salmonella typhimurium TA100 in presence of rat liver S9 fraction at 0.039 to 5 mg by Ames test; assay type: toxicity, subcellular, Salmonella enterica subsp. enterica serovar Typhimurium; conditions: dose 0.039-5 mg
How it was run: (§4)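 Ames reverse mutation test in S. typhimurium TA98 and TA100 with rat liver S9 activation, doses 0.039–5 mg/plate (eight levels); mutagenicity and cytotoxicity scored.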

Rattus norvegicus [20] = test: Antiinflammatory activity in Wistar rat model of LPS-induced uveitis assessed as reduction in infiltrating cells in aqueous humor at 0.1 mg/kg, po administered 24 hrs after LPS stimulation and measured after 1 hr by hemocytometry relative to control; assay type: functional
[21] = target: T1, 3',5'-cyclic-AMP phosphodiesterase 4B; test: Inhibition of human PDE4B using [3H]cAMP as substrate incubated for 5 mins followed by substrate addition and measured after 10 mins by scintillation proximity assay; how it was run: as §2
[22] = Clearance in Wistar rat at 5 mg/kg, iv; assay type: ADME, organism-based; conditions: in vivo
[23] = Inhibition of PDE-4 in human PBMC assessed as LPS-induced TNFalpha production incubated for 15 mins followed by LPS stimulation and measured after 18 hrs by ELISA relative to control; how it was run: as §3
Rattus norvegicus [24] = test: Antiinflammatory activity in Sprague-Dawley rat model of LPS-induced COPD and asthma assessed as reduction in total cell count in BALF at 3 mg/kg, po administered 30 mins before LPS stimulation and measured after 6 hrs relative to control; assay type: functional; conditions: time 6.5 hrs
Rattus norvegicus [25] = test: Antiinflammatory activity in Wistar rat model of LPS-induced uveitis assessed as reduction in infiltrating cells in aqueous humor at 1 mg/kg, po administered 24 hrs after LPS stimulation and measured after 1 hr by hemocytometry relative to control; assay type: functional
[26] = Cmax in Wistar rat at 10 mg/kg, po; assay type: ADME, organism-based; parameters: route oral, dose 10 mg/kg; conditions: in vivo
[27] = Oral bioavailability in Wistar rat at 10 mg/kg; assay type: ADME, organism-based; conditions: in vivo
Rattus norvegicus [28] = test: Antiinflammatory activity in Sprague-Dawley rat model of LPS-induced COPD and asthma assessed as reduction in total cell count in BALF at 0.1 mg/kg, po administered 30 mins before LPS stimulation and measured after 6 hrs relative to control; assay type: functional; conditions: time 6.5 hrs
Rattus norvegicus [29] = test: Antiinflammatory activity in Sprague-Dawley rat model of LPS-induced COPD and asthma assessed as reduction in total cell count in BALF at 10 mg/kg, po administered 30 mins before LPS stimulation and measured after 6 hrs relative to control; assay type: functional; conditions: time 6.5 hrs
[30] = AUClast in Wistar rat at 5 mg/kg, iv; assay type: ADME, organism-based; parameters: dose 5 mg/kg; conditions: in vivo
[31] = Genotoxicity in Salmonella typhimurium TA98 in presence of rat liver S9 fraction at 0.039 to 5 mg by Ames test; assay type: toxicity, subcellular, Salmonella enterica subsp. enterica serovar Typhimurium; conditions: dose 0.039-5 mg; how it was run: as §4
Rattus norvegicus [32] = test: Antiinflammatory activity in Wistar rat model of LPS-induced uveitis assessed as reduction in infiltrating cells in aqueous humor at 10 ug/10ul/eye administered 24 hrs after LPS stimulation and measured after 1 hr by hemocytometry relative to control; assay type: functional; conditions: dose 10 µg

## O=C(NC1CCC(O)CC1)c1csc(-c2ccc(OC(F)F)c3oc4ccccc4c23)n1 (configuration not stated)
Mus musculus [1]
  inhibition in vivo at 3 mg/kg: 82.2%
[2]
  half-life: 1.9 h
Mus musculus [3]
  inhibition in vivo at 0.3 mg/kg: 16.4%
Rattus norvegicus [4]
  inhibition in vivo at 3 mg/kg: 96.9%
[5]
  inhibition: 65.3%
[6]
  Vd: 1 L/kg
Mus musculus [7]
  inhibition in vivo at 1 mg/kg: 34.2%
Rattus norvegicus [8]
  inhibition in vivo at 30 mg/kg: 78.7%
Rattus norvegicus [9]
  inhibition in vivo at 10 mg/kg: 58%
[10]
  half-life: 5 h
[11]
  Tmax: 4.8 h
Rattus norvegicus [12]
  inhibition in vivo at 0.5 mg/kg: 54.4%
[13]
  C0: 4000 ng/mL
PBMC [14]
  inhibition: 93.8%
[15]
  AUC(0-t): 11500 ng·h/mL
Rattus norvegicus [16]
  inhibition in vivo at 0.3 mg/kg: 34.6%
Rattus norvegicus [17]
  inhibition in vivo at 1 mg/kg: 60.7%
PBMC [18]
  inhibition: 77.7%
[19]
  Activity: Non-Toxic
Rattus norvegicus [20]
  inhibition in vivo at 0.1 mg/kg: 43.6%
[21]
  IC50: 63.5 nM
[22]
  clearance: 6.67 mL/min/kg
[23]
  IC50: 31 nM
Rattus norvegicus [24]
  inhibition in vivo at 3 mg/kg: 70.9%
Rattus norvegicus [25]
  inhibition in vivo at 1 mg/kg: 90.3%
[26]
  Cmax: 1400 ng/mL
[27]
  bioavailability: 42%
Rattus norvegicus [28]
  inhibition in vivo at 0.1 mg/kg: 52.8%
Rattus norvegicus [29]
  inhibition in vivo at 10 mg/kg: 75.2%
[30]
  AUC(0-t): 13700 ng·h/mL
[31]
  Activity: Non-Toxic

## C[C@@H]1C[C@H]2[C@@H]3CCC4=CC(=O)C=C[C@]4(C)[C@@]3(F)[C@@H](O)C[C@]2(C)[C@@]1(O)C(=O)CO [DEXAMETHASONE]
Rattus norvegicus [32]
  inhibition (INH): 79.1%
